Source: PMC3753066 (Nature methods, 2013)
Converted amounts (≈) assume the structure as drawn. Starred links: 1 amine or outer side, 2 acyl side, 3 side chain; linkers in the order of their positions; H or OH if unused. Non-standard residues stand in square brackets, D forms with d. Residues, ends and D or L forms follow the SMILES beside them. X1 = CCCCCCCC[C@@H](C(=O)[*:2])N(C)[*:1]; Gly(octyl) = CCCCCCCC[C@H](N)C(=O)O; NMeL = CN[C@@H](CC(C)C)C(=O)O

Legend:
[1] = Water solubility of the peptides; format: physicochemical
MsbA = MsbA (Escherichia coli, UniProt P60752); assay: MsbA ATPase activity and stability in BPs or detergent; format: biochemical, E. coli; conditions: for ATPase activity of MsbA solubilized in the reagent: measured in triplicate at 37 °C, 20 mM Tris pH 7.5, 20 mM NaCl, 0.2–0.5 mg/mL
Chain of MsbA (P60752 whole entry): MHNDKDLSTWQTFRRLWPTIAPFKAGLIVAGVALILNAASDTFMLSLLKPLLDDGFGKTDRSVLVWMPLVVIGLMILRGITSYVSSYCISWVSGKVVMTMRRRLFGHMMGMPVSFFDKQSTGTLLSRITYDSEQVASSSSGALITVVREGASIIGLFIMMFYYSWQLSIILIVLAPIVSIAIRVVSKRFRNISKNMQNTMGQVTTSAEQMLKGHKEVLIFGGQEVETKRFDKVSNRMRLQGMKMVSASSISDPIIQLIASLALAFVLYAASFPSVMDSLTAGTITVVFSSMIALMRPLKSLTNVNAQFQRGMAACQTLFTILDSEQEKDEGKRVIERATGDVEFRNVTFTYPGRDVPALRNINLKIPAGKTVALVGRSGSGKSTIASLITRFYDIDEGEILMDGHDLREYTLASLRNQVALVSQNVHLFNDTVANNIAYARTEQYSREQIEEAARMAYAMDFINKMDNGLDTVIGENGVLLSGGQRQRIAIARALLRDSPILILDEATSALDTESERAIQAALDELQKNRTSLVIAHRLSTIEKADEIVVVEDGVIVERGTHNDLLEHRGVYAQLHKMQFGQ
Procedure, shortened: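 E. coli MsbA purified in UDM, then mixed with peptide at 50:1–100:1 molar ratio (peptide:protein). Detergent was removed by dialysis (6 kDa cutoff, 4 °C, 1–2 days, TLC-monitored) and the supernatant kept after 300,000 × g, 2 h, 4 °C. Comparison preparations were in UDM, LMNG, Amphipol A8-35 (5:1 w/w) or MSP1D1/DMPC nanodiscs. Samples (0.2–0.5 mg/mL) were held at RT up to 40 days, with linked-enzyme ATPase read-out, means ± standard error.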

| SMILES | solubility [1] [µM] | change of MsbA ATPase activity on incubation (MsbA; 40 days of incubation at RT) | ATPase activity of MsbA solubilized in the reagent (MsbA) | loss of MsbA ATPase activity (MsbA; within the first day of incubation at RT, accompanied by protein precipitation) |
| --- | --- | --- | --- | --- |
| CCCCCCCC[C@H](NC(C)=O)C(=O)N[C@@H](CO)C(=O)N[C@@H](CC(C)C)C(=O)N[C@@H](CO)C(=O)N(C)[C@@H](CC(C)C)C(=O)N[C@@H](CC(=O)O)C(=O)N[C@@H](CCCCCCCC)C(=O)N[C@@H](CC(=O)O)C(N)=O [BP-1] (Ac-[Gly(octyl)]SLS[NMeL]D[Gly(octyl)]D-NH2) | ~3000 (≈ 3130 µg/mL) | little change | ~ 4 μmol/min/mg |  |
| CCCCCCCC[C@H](NC(C)=O)C(=O)N[C@@H](CO)C(=O)N(C)[C@@H](CC(C)C)C(=O)N[C@@H](CO)C(=O)N(C)[C@@H](CC(C)C)C(=O)N[C@@H](CC(=O)O)C(=O)N[C@@H](CCCCCCCC)C(=O)N[C@@H](CC(=O)O)C(N)=O [BP-2] (Ac-[Gly(octyl)]S[NMeL]S[NMeL]D[Gly(octyl)]D-NH2) | ~3000 (≈ 3170 µg/mL) |  |  |  |
| CCCCCCCC[C@H](NC(C)=O)C(=O)N[C@@H](CO)C(=O)N(C)[C@@H](CC(C)C)C(=O)N[C@@H](CO)C(=O)N(C)[C@@H](CC(C)C)C(=O)N[C@@H](CC(=O)O)C(=O)N(C)[C@@H](CCCCCCCC)C(=O)N[C@@H](CC(=O)O)C(N)=O [BP-3] (Ac-[Gly(octyl)]S[NMeL]S[NMeL]D[X1]D-NH2) | ~1000 (≈ 1070 µg/mL) |  |  |  |
| CCCCCCCCCCCO[C@@H]1O[C@H](CO)[C@@H](O[C@H]2O[C@H](CO)[C@@H](O)[C@H](O)[C@H]2O)[C@H](O)[C@H]1O [UDM, β-D-undecylmaltoside, reference compound] |  |  | 2.2 µmol/min/mg | ~ 80% |
